Bioassay records as filed in PubChem.
Sampled rows, rich in hits. Any-hit rate of the full collection: about 5.6%.
GRIN3A LBD mod – binders of NR3A ligand-binding domain, primary screen, biophysical, differential scanning fluorimetry, uHTS; Glutamate receptor ionotropic, NMDA 3A (GRIN3A) ligand-binding domain; NR3A LBD differential scanning fluorimetry, Tm shift; 0% = protein alone, 100% = glycine-bound protein; Tm shift relative to glycine control, % at 25 µM; 2.5% of 340,000 active;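 active = melting temperature shift of at least 10% of the positive control shift, at one fixed dose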
UPR XBP1 act – activators of adaptive XBP1 UPR arm, primary screen, cell-based, CHO-XBP1 luciferase reporter, luminescence, uHTS. IRE1-XBP1 UPR activation; percent of tunicamycin response, DMSO as zero. activation, % at 20 µM. 0.33% of 330,000 active;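 active = versus positive control, 20 µM dose yields 30% or more activation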
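Test system: CHO-XBP1 luciferase reporter cells | Buffer or medium: Serum-containing F12 medium, 10% FBS | Schedule: 6 h compound exposure at 37 °C, 5% CO2 | Detection: Steady-Glo luciferase glow luminescence, 10 min after reagent addition | Read-out basis: Activation, % of tunicamycin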
CHOP inhibitor – inhibitors of CHOP promoter induction, primary screen, cell-based, unfolded protein response, luciferase reporter. CHO-K1 CHOP-promoter luciferase, tunicamycin-induced, 15-18 h. inhibition, % at 10 µM. 3.8% of 220,000 active. AID 2732, 2010;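 active = compounds that reduced the stress-induced luciferase reporter signal by more than about 70% of percent inhibition, limit read from the data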
MPTP block – mitochondrial permeability transition pore inhibitors, primary screen, biochemical, isolated mouse mitochondria, absorbance | Ca2+ swelling absorbance, 30 min | inhibition, % at 10 µM | 1.4% of 360,000 active | AID 602449, 2012;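 active = inhibition of 50% or more, scaled per plate between neutral and stimulator controls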
aDG glyco act – activators of alpha-DG glycosylation, primary screen, uHTS, Pro5-aDG cells, AlphaScreen; alpha-DG glycosylation AlphaScreen (IIH6); 0% Pro5, 100% B10-LARGE cell signal; activation, % at 10 µM; 0.22% of 360,000 active;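 active = activation of at least 8% versus controls, or a plate z-score of at least 8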;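 also: Pro5 are CHO cells carrying HIG-tagged alpha-DG that lacks glycosylation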
UPR CHOP act – activators of apoptotic CHOP UPR arm, primary screen, cell-based, CHO-CHOP luciferase reporter, luminescence, uHTS. UPR activation; percent of tunicamycin response over DMSO baseline. AID 449763, 2010. activation, % at 10 µM. 0.34% of 330,000 active;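 active = at 10 µM dose, activation of 40% or more, normalized to positive control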
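Test system: CHO-CHOP cells, stable luciferase reporter of PERK-eIF2a-CHOP signalling | Quantity: 500 CHO-CHOP cells per well | Buffer or medium: F12 plus 10% serum | Compound dosing: 10 µM single point, 0.5% DMSO | Schedule: 6 h compound treatment, 37 °C | Signal: Luciferase luminescence | Control set: Tunicamycin high control, DMSO low control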
Of the large screens only hits and unclear results are named; the others gave an inactive call.

CC(=O)Nc1ccc(S(=O)(=O)NCCC(=O)NNC(=O)c2ccccc2O)cc1	none (no result: CHOP inhibitor)
Cc1onc(-c2ccccc2)c1-c1nnc(COC(=O)c2ccc(O)cc2)o1	GRIN3A LBD mod 10 (no result: CHOP inhibitor)
CCc1nc2ccc(C(=O)N(C)C(C)C)cn2c1N(CCC(C)C)CCN(C)C	none (no result: GRIN3A LBD mod, UPR XBP1 act, CHOP inhibitor, UPR CHOP act)
CC1CCC(C(C)C)C(=O)/C1=C/c1ccc(N)cc1 (stereo not given)	none
CCOC(=O)N=Nc1c(O)n(CC(=O)OC)c2ccccc12	none
COc1cccc(-c2sc3ccc(OC)cc3c2-c2ccc(OCCN(C)C)cc2)c1	aDG glyco act 8.6 (no result: CHOP inhibitor)
O=C(Nc1ccccc1N1CCCC1)c1cc(=O)[nH]c2ccccc12	none (no result: CHOP inhibitor)
COc1ccc(NC(=O)COC(=O)Cc2c[nH]c3ccccc23)cc1Cl	GRIN3A LBD mod 20 (no result: CHOP inhibitor)
Cc1ccc2nc(-c3ccccc3)cc(C(=O)N3CCN(S(=O)(=O)c4c(C)noc4C)CC3)c2c1	none (no result: CHOP inhibitor)
O=C(CSc1nc2ccccc2s1)NNC(=O)Nc1ccc(Cl)c(Cl)c1	GRIN3A LBD mod 26
COC(=O)c1c(O)cc(C(C)(C)C)n(-c2ccccc2)c1=O	GRIN3A LBD mod 18
Cc1ccc(NC(=O)c2ccc3c(c2)C(=O)N(CC2CCCO2)C3=O)cc1C (stereo not given)	none
Cc1ccc(C2(C)NC(=O)N(CC(=O)Nc3ccc(-c4nc5ccc(C)cc5s4)cc3)C2=O)cc1 (stereo not given)	CHOP inhibitor 73.4
O=C(CSc1nc(-c2ccco2)cc(C(F)(F)F)n1)NCC1CCCO1 (stereo not given)	none
Cc1[nH]n(-c2ccccc2)c(=S)c1C=Nc1cccc([N+](=O)[O-])c1	CHOP inhibitor 79.9
CC(Oc1cccc(Cl)c1)C(=O)Nc1cc(Cl)ccc1N1CCOCC1 (stereo not given)	GRIN3A LBD mod 21.1 (no result: CHOP inhibitor)
COc1cccc(Nc2nc3ccccc3nc2NS(=O)(=O)c2ccc(NC(C)=O)cc2)c1	GRIN3A LBD mod 22 (no result: CHOP inhibitor)
CCOC(=O)Cn1cc(/C=C/[N+](=O)[O-])c2ccccc21	none
O=C(CNC(=O)c1cccc(Br)c1)N/N=C/c1cccs1	none (no result: CHOP inhibitor)
O=C(CSc1nnc(SCc2ccccc2Cl)s1)N/N=C/c1c[nH]c2ccccc12	GRIN3A LBD mod 26
CC(=O)Nc1ccc(S(=O)(=O)NC2(C(F)(F)F)NC(=O)N(c3ccc(C)cc3)C2=O)cc1 (stereo not given)	GRIN3A LBD mod 10 (no result: CHOP inhibitor)
Cn1cccc1/C=C1\SC(=S)N(NC(=O)c2cccc(Cl)c2)C1=O	GRIN3A LBD mod 13 (no result: UPR XBP1 act, UPR CHOP act)
CN(C(=O)C1CCC(=O)N(Cc2ccccc2F)C1)C1CCOCC1 (stereo not given)	none (no result: CHOP inhibitor)
Cc1ccc2nc(-c3ccc(NS(=O)(=O)c4ccccc4)cc3)sc2c1	GRIN3A LBD mod 28.3
CCc1ccc(-c2cc(C)no2)cc1S(=O)(=O)N1CCCN(Cc2ccc(F)cc2)C1	none (no result: CHOP inhibitor)
CC(C)(Sc1cc(C(C)(C)C)c(O)c(C(C)(C)C)c1)Sc1cc(C(C)(C)C)c(O)c(C(C)(C)C)c1	none
COc1ccc(CC(=O)Nc2nn(C)c3nc4c(C)cccc4cc23)cc1	CHOP inhibitor 81
CC(=O)Nc1ccc(S(=O)(=O)NCCC(=O)Nc2ccc(C)c(Cl)c2)cc1	none
Cc1[nH]c2c(Br)cccc2c1[C@H]1[C@@H](CC#N)C1(C)C	CHOP inhibitor 72
COc1ccccc1NC(=O)CSc1c2c(nc3ccccc13)CCC2	none
COc1ccc(C2CC(O)(c3ccccc3)Oc3cc(OC)ccc32)cc1 (stereo not given)	CHOP inhibitor 92.0
C#Cc1ccc(C(=O)Nc2ccc(N3CCC(C)CC3)c(C(N)=O)c2)cc1	GRIN3A LBD mod 27
COc1ccc(-n2c(CNc3ccc(C)cc3)nnc2SCC(=O)Nc2nc(-c3ccccc3)cs2)cc1	none
C[C@H](CO)N1C[C@H](C)[C@@H](CN(C)S(C)(=O)=O)Oc2ccc(NC(=O)Nc3ccc(C(F)(F)F)cc3)cc2C1=O	none (no result: CHOP inhibitor)
CC(C)c1c(C(=O)N/N=C/c2cccc3ccccc23)nnn1-c1nonc1N	GRIN3A LBD mod 32 (no result: CHOP inhibitor)
COc1ccc(NS(=O)(=O)c2ccc(Cl)c(NC(=O)c3ccccc3F)c2)cc1	none (no result: CHOP inhibitor)
COc1ccc(/C(C)=N/NC(=O)CNC(=O)c2cccs2)cc1	none
